Only some compounds are listed: those with a hit (about 3.7% of all), similar ones and a draw of the others.
Granule exo inh – lytic granule exocytosis inhibition. TALL-104 LAMP-1 surface exposure, flow cytometry; cells stimulated with thapsigargin and PMA. inhibition, % at 10 µM. 0.66% of 360,000 active;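 active = inhibition above about 55%, limit read from the data; inconclusive = no clear call, values can overlap the other calls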
EBI2 antag – EBI2 (human) antagonism; P32249; EBI2 beta-arrestin recruitment, luminescence, 7a,25-OHC stimulated; inhibition, % at 5 µM; 0.81% of 360,000 active; in the data active = inhibition above about 38%;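 note: enzyme fragment complementation signal reports receptor beta-arrestin coupling in cells; 0% = agonist plus DMSO wells and 100% = wells without agonist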
MC4R barr agon – human MC4R agonism via beta-arrestin. U2OS MC4R beta-arrestin complementation, luminescence; percent of melanotan II response, DMSO zero. activation, % at 8.9 µM. 0.98% of 360,000 active. AID 540308;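 active = activation above a per-plate cutoff, the mean activation of sample wells on that plate plus 3 SD, cut at about 8% in these data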
Myeloid diff 2 – compounds promoting myeloid differentiation; ER-HoxA9 myeloid progenitors, lysozyme-GFP differentiation, flow cytometry; calls only at 10 µM; 1% of 360,000 active; AID 624256;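 active = normalized GFP-positive differentiation at or above the plate's own cutoff, the solvent-only control mean plus 3 SD; inconclusive = no clear call, values can overlap the other calls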;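 note: cells exposed to compound for four days before flow analysis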
MC4R antagonist – antagonists of human melanocortin 4 receptor (MC4R); P32245; MC4R-expressing cells, MTII-stimulated cAMP, LANCE TR-FRET; inhibition, % at 6.5 µM; 0.48% of 360,000 active; AID 540295;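 active = inhibition above its plate's cutoff, the mean of tested wells on that plate plus 3 SD, cut at about 29% in these data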;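 note: 0% = Melanotan II alone and 100% = Melanotan II plus saturating MCL0020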
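Assay system: U2OS cells stably expressing human melanocortin 4 receptor (MC4R) / Dosing: 6.5 µM / Timing: compound 30 min, challenge 1 h, detection 1 h / Measured by: Eu-cAMP/anti-cAMP TR-FRET, emission 671 nm / Replicates: singlicate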
MC4R barr conf – human MC4R beta-arrestin agonism confirmation; 31% of 2,400 active; shares compounds with MC4R barr agon; U2OS MC4R beta-arrestin recruitment, luminescence; scaled DMSO 0%, Melanotan II 100%; activation, % at 8.9 µM;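 active = mean activation across replicates above the hit cutoff set in the earlier primary screen, cut at about 8% in these data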
MOR DOR agonist – activates mu-delta opioid heterodimer, MC4R agonist counter-screen; 5.8% of 2,400 active; shares compounds with MC4R barr agon; activation, % at 9.2 µM; U2OS PathHunter beta-arrestin, beta-gal luminescence; percent of deltorphin B response, DMSO zero;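 active = mean activation across replicates exceeds the hit threshold derived in the earlier primary screen, cut at about 18% in these data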;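 note: 100% = deltorphin B at 0.9 µM final and 0% = DMSO alone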
Target sequence (P35372 whole entry, looked up): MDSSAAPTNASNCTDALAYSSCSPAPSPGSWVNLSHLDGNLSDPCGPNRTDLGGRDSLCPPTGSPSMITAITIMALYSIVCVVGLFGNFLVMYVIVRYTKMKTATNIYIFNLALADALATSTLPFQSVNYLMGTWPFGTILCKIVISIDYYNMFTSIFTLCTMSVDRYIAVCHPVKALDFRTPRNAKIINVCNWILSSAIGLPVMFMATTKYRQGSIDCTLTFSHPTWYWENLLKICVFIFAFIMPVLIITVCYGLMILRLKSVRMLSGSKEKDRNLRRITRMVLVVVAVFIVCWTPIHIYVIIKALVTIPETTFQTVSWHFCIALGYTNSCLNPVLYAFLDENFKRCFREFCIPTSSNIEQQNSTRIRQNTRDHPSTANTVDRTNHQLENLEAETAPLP
Target sequence (P41143 whole entry, looked up): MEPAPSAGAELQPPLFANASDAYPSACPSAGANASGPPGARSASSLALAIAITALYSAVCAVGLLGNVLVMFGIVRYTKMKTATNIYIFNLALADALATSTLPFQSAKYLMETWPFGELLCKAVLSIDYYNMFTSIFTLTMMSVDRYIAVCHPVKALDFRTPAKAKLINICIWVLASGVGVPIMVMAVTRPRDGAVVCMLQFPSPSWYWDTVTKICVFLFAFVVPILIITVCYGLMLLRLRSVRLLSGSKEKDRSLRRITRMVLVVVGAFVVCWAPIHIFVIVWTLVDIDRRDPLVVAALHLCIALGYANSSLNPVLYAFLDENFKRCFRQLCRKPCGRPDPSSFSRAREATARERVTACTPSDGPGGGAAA
* hit, by the source's call; i = inactive; ? = inconclusive; / = no result given; + = active, no number.

SMILES | Granule exo inh | EBI2 antag | MC4R barr agon | Myeloid diff 2 | MC4R antagonist | MC4R barr conf | MOR DOR agonist
CCOCC(=O)N1CCC(Cc2ccccc2)CC1 | -0.8 | 9.8 | 1.0 | i | -13.5 | / | /
CCOC(=O)C1(CC2CC2)CCN(Cc2ccc3cccc(F)c3n2)CC1 | -3.8 | 7.8 | 1.9 | i | 1.1 | / | /
OC(COc1ccccc1)CN1CCCC1 (centres undefined) | 13.8 | 1.6 | -1.2 | i | 6.8 | / | /
O=C1COc2ccc(S(=O)(=O)N3CCN(c4cccc(C(F)(F)F)c4)CC3)cc2N1 | 1.3 | 1.0 | 11.0* | i | 10.3 | 2.8 | 7.2
CN(C)C(=O)CCc1ccc2c3c([nH]c2c1)[C@]1(C)[C@@H](C(=O)N2CCCCC2)C[C@H](CC(=O)NCCCn2ccnc2)C(=O)N1CC3 | -0.2 | -4.0 | -2.1 | i | -2.0 | / | /
CCc1ccc(S(=O)(=O)/N=C2\C=C(Nc3cccc(C(=O)O)c3)C(=O)c3ccccc32)cc1 | 22.9 | -2.3 | -3.0 | / | -11.6 | / | /
CN1C(=O)/C(=C/c2ccc(OCc3ccccc3F)cc2)NC1=S | -7.1 | 6.0 | 20.1* | i | 8.1 | 1.9 | 5.4
CCc1ccccc1S(=O)(=O)Cc1ccc(C(=O)NCc2cccs2)o1 | -1.3 | -0.7 | 0.5 | i | 8.4 | / | /
NC(=O)NC(CC(=O)Nc1cccnc1)c1cccc(Br)c1 (centres undefined) | -7.9 | 3.7 | -1.0 | i | -5.9 | / | /
COc1cccc(Nc2nc(C(N)Cc3ccc(Cl)cc3)cs2)n1 (centres undefined) | 12.7 | -13.7 | 14.9* | i | -6.5 | 8.4* | 8.8
O=C(Nc1ccc2oc(-c3cccc(F)c3)nc2c1)c1ccccc1F | -2.8 | 3.3 | 26.6* | / | 7.2 | 16.0* | 4.3
COc1ccc(CNC(=S)Nc2ccc(-c3ccccc3)cc2)cc1 | 2.7 | 12.0 | 12.6* | i | -4.3 | 4.5 | 7.7
Cc1cc(C)cc(OCC(=O)Nc2ccccc2C(=O)NCc2ccco2)c1 | -1.1 | 1.8 | 31.4* | i | -1.4 | 1.0 | 5.0
CCNC(=S)Nc1cc(-c2ccc(Cl)cc2)[nH]n1 | 3.9 | -8.4 | -0.1 | i | 14.7 | / | /
CCc1nnc(NC(=O)CSc2ncnc3scc(-c4ccc(C)cc4)c23)s1 | 3.3 | 10.2 | 11.4* | i | 12.5 | 13.6* | 4.0
COc1ccc(C=C2SC(=S)N(CCCN3CCOCC3)C2=O)c(OC)c1 | -2.5 | -5.0 | 15.0* | i | 6.8 | 4.9 | 21.0*
Fc1cccc(Cl)c1/C=N/Nc1c(Cl)cncc1Cl | -1.0 | -28.8 | 10.3* | i | -5.8 | 4.0 | 7.2
CC(=O)c1c(C)[nH]c(C(=O)OCC(=O)c2ccc3c(c2)NC(=O)CO3)c1C | 2.9 | 2.6 | -3.5 | i | -0.8 | / | /
COc1ccc(NC(=O)c2cc([N+](=O)[O-])ccc2NC(=O)CNCc2ccccn2)c(OC)c1 | 8.4 | 2.6 | 13.0* | i | 1.8 | 13.4* | 6.3
COc1cccc(Nc2nc(C(N)Cc3ccc(C(F)(F)F)cc3)cs2)n1 (centres undefined) | 12.2 | -2.9 | 12.2* | i | -6.4 | 4.6 | 10.6
O=C(COc1ccccc1)Nc1cccc(-c2ccc(N3CCOCC3)nn2)c1 | 1.7 | -4.4 | -3.4 | i | -2.4 | / | /
Cc1ccc(-c2csc3nc4c5ccccc5c(NCCCN(C)C)nn4c(=O)c23)cc1 | 25.6 | -6.9 | 13.4* | i | -0.1 | 32.7* | 9.3
CCCNC(=O)C1(C)CCN(C(=O)c2ccc(OC)cc2OC)C1 (centres undefined) | -8.9 | -5.7 | 0.3 | i | 7.9 | / | /
CCC(C)(C)C1CCC2(CC1)NC(=O)N(CC(=O)N(C)Cc1ccc(OC(F)F)cc1)C2=O (centres undefined) | 0.4 | -12.7 | 17.1* | i | -3.6 | 1.9 | 6.7
O=C(NCC(=O)N(Cc1ccco1)C(C(=O)NC1CCCCC1)c1ccncc1)c1cccs1 (centres undefined) | -2.4 | -7.9 | 1.3 | i | 24.0 | / | /
SMILES | Granule exo inh | EBI2 antag | MC4R barr agon | Myeloid diff 2 | MC4R antagonist | MC4R barr conf | MOR DOR agonist
O=C(CCc1nc(-c2ccc(Cl)cc2)no1)NC1CCCCC1 | 3.1 | 5.8 | 2.4 | i | 0.5 | / | /
CN1C(=O)/C(=C/c2cc3c(cc2Br)OCO3)NC1=S | -2.5 | -0.8 | 10.9* | i | -13.4 | 0.1 | 3.2
CCOc1ccc(C2CC(c3ccc(CC)cc3)Nc3nc(N)nn32)cc1 (centres undefined) | -0.3 | -1.0 | 10.3* | i | 10.4 | 7.8 | 2.9
CCOC(=O)Cn1c(=NC(=O)c2nc3ccccc3s2)sc2cc(S(N)(=O)=O)ccc21 | -10.0 | 10.6 | 11.5* | i | 28.3 | 1.2 | 2.9
O=C(Nc1cnn(Cc2ccc(F)cc2)c1)c1cc(-c2ccco2)on1 | 1.1 | 14.6 | 5.4 | i | 15.1 | / | /
NS(=O)(=O)c1ccc(Oc2ccc(S(N)(=O)=O)cc2)cc1 | -1.5 | -5.2 | 2.3 | i | 8.2 | / | /
COc1ccc(CC(=O)NCC(C)(C)N2CCOCC2)cc1 | -0.3 | -1.0 | -0.5 | i | 7.6 | / | /
O=C(NCc1ccc(F)cc1)C1CCN(S(=O)(=O)N2CCC3(CC2)OCCO3)CC1 | -3.0 | 5.6 | -1.0 | i | -3.8 | / | /
COc1cccc(COC(=O)C2CCN(S(=O)(=O)c3ccc(C)cc3C)CC2)c1OC | 0.5 | 16.3 | -2.4 | i | -2.5 | / | /
CCOc1ccccc1N1CCN(c2ncnc3scc(-c4ccc(OC)cc4)c23)CC1 | 19.0 | 4.8 | -0.7 | i | -0.7 | / | /
CCc1nc2ccccc2c(C(=O)OCC(=O)NC(=O)c2cccn2C)c1C | 13.9 | 3.2 | -1.7 | i | 13.4 | / | /
COc1ccccc1-c1sc2ccccc2c1-c1ccc(OCCN2CCCCC2)cc1 | 29.6 | -18.0 | 5.1 | i | 5.7 | / | /
O=c1cc(-c2ccccc2)oc2ccc3ccccc3c12 | 1.7 | 7.8 | 10.0* | i | 3.4 | 9.5* | 3.8
Cc1cc(F)cc(-c2cc(C(=O)NCC3CCCCC3)[nH]n2)c1 | -2.0 | 3.8 | 12.5* | i | -2.6 | 0.3 | 4.6
Cc1ccc2sc(N(CCCN(C)C)C(=O)c3ccc(S(=O)(=O)N4CCc5ccccc5C4)cc3)nc2c1C | 51.2 | -16.1 | 5.4 | ? | 6.9 | / | /
N#Cc1c(-c2ccccc2)c(C#N)c2nc3ccccc3n2c1N | -1.2 | -19.1 | 11.0* | + | 7.8 | 0.9 | 4.1
Nc1nonc1-n1nnc(C(=O)N/N=C/c2ccc(OCc3ccc(F)cc3)cc2)c1COc1ccccc1 | 0.4 | -13.1 | 19.5* | i | 19.5 | 8.2 | 2.9
CCOc1cc(/C=N\NC(=O)c2ccc(NC(=O)C(C)(C)C)cc2)ccc1OC(=O)c1cccc(C)c1 | 0.1 | 18.9 | 18.3* | i | 4.4 | 4.4 | 4.7
COc1ccccc1NC(=O)C1CCCN(S(=O)(=O)c2ccc(-n3cnnn3)cc2)C1 (centres undefined) | -7.9 | 2.8 | 1.4 | i | 6.1 | / | /
Cn1c(SCC(=O)N2CCOCC2)nnc1-c1ccco1 | -3.3 | 4.5 | 0.3 | i | 20.2 | / | /

From PubChem BioAssay
